# Measurements from different studies.
Structure (SMILES),organism,assay,test system,setting,endpoint,value
O=C(Nc1ccccc1-c1ccc(F)c(F)c1)c1nccnc1C(F)(F)F,Alternaria solani,microbial growth,,,EC50,0.15 µg/mL
O=C(O)CN1C(=O)/C(=C/c2c3ccccc3c(-c3ccc(N(c4ccccc4)c4ccccc4)cc3)c3ccccc23)SC1=S,Micrococcus luteus,"microbial killing, broth dilution",ATCC10240,,MBC,125 µg/mL
O=C1C=C(OCc2cn(-c3ccc(F)cc3)nn2)C(=O)c2ccccc21,Escherichia coli,"microbial growth, broth dilution",ATCC25922,,IC50,165 µg/mL
CC[C@@H]1C(=O)N(C)c2cnc(Nc3ccc(C(=O)N[C@H]4CC[C@H](N5CCN(CC6CC6)CC5)CC4)cc3OC)nc2N1C(C)C,Staphylococcus aureus,microbial growth,NCTC8325,,MIC,> 30 µM
Cc1ccc(C(C)C)cc1OS(=O)(=O)c1cccs1,Escherichia coli,"microbial growth, broth dilution",ATCC25922,,IC50,149 µg/mL
O=C(O)CN1C(=O)/C(=C/c2c3ccccc3c(-c3ccc(N(c4ccccc4)c4ccccc4)cc3)c3ccccc23)NC1=S,Micrococcus luteus,"microbial killing, broth dilution",ATCC10240,,MBC,> 1000 µg/mL
Cc1ccc2nc(-n3nc(C(C)C)c4c3-c3ccccc3C4=O)sc2c1,Staphylococcus aureus,"microbial growth, well diffusion",NCIM5021,125 µg/mL,inhibition zone,12 mm
O=C(Nc1c[nH]nc1-c1nc2ccc(CN3CCOCC3)cc2[nH]1)NC1CC1,Staphylococcus aureus,microbial growth,NCTC8325,,MIC,> 30 µM
Cc1ccc(C(C)C)cc1OS(=O)(=O)c1ccc([N+](=O)[O-])cc1,Escherichia coli,"microbial growth, broth dilution",ATCC25922,,IC50,176 µg/mL
CCN1CCN(Cc2ccc(-c3cc4c(N[C@H](C)c5ccccc5)ncnc4[nH]3)cc2)CC1,Staphylococcus aureus,microbial growth,NCTC8325,,MIC,> 30 µM
Cc1nn(-c2nc3ccc(Br)cc3s2)c2c1C(=O)c1ccccc1-2,Staphylococcus aureus,"microbial growth, well diffusion",NCIM5021,250 µg/mL,inhibition zone,11 mm
O=C1C=C(OCc2cn(-c3ccc([N+](=O)[O-])cc3)nn2)C(=O)c2ccccc21,Escherichia coli,"microbial growth, broth dilution",ATCC25922,,IC50,396 µg/mL
O=C1NC(=O)[C@@H](c2cn3c4c(cccc24)CCC3)[C@@H]1c1c[nH]c2ccccc12,Staphylococcus aureus,microbial growth,NCTC8325,,MIC,> 30 µM
COc1ccc2nc(-n3nc(C)c4c3-c3ccccc3C4=O)sc2c1,Staphylococcus aureus,"microbial growth, well diffusion",NCIM5021,500 µg/mL,inhibition zone,12 mm
CN(C)C1CCN(C(=O)c2ccc(NC(=O)Nc3ccc(-c4nc(N5CCOCC5)nc(N5CCOCC5)n4)cc3)cc2)CC1,Staphylococcus aureus,microbial growth,NCTC8325,,MIC,> 30 µM
COc1ccc2nc(-n3nc(CC(C)C)c4c3-c3ccccc3C4=O)sc2c1,Staphylococcus aureus,"microbial growth, well diffusion",NCIM5021,250 µg/mL,inhibition zone,12 mm
COc1cc2ncnc(Nc3ccc(F)c(Cl)c3)c2cc1OCCCN1CCOCC1,Staphylococcus aureus,microbial growth,NCTC8325,,MIC,> 30 µM
O=C1NC(=S)N/C1=C\c1c2ccccc2c(-c2ccc(N(c3ccccc3)c3ccccc3)cc2)c2ccccc12,Micrococcus luteus,"microbial killing, broth dilution",ATCC10240,,MBC,> 1000 µg/mL
CCCCS(=O)(=O)Oc1cc(C(C)C)ccc1C,Escherichia coli,"microbial growth, broth dilution",ATCC25922,,IC50,156 µg/mL
Cc1ccc2nc(-n3nc(CC(C)C)c4c3-c3ccccc3C4=O)sc2c1,Staphylococcus aureus,"microbial growth, well diffusion",NCIM5021,1000 µg/mL,inhibition zone,14 mm
O=C1NC(=S)N/C1=C\c1ccc(-c2ccc(N(c3ccccc3)c3ccccc3)cc2)cc1,Micrococcus luteus,"microbial killing, broth dilution",ATCC10240,,MBC,> 1000 µg/mL
Cc1ccc(C(C)C)cc1OS(=O)(=O)c1ccccc1,Escherichia coli,"microbial growth, broth dilution",ATCC25922,,IC50,113 µg/mL
CC(C)c1nn(-c2nc3ccc(Br)cc3s2)c2c1C(=O)c1ccccc1-2,Staphylococcus aureus,"microbial growth, well diffusion",NCIM5021,125 µg/mL,inhibition zone,11 mm
O=C(O)CN1C(=O)/C(=C/c2ccc(-c3ccc(N(c4ccccc4)c4ccccc4)cc3)cc2)SC1=S,Micrococcus luteus,"microbial killing, broth dilution",ATCC10240,,MBC,31.3 µg/mL
CC(C)c1nn(-c2nc3ccc(Cl)cc3s2)c2c1C(=O)c1ccccc1-2,Staphylococcus aureus,"microbial growth, well diffusion",NCIM5021,250 µg/mL,inhibition zone,11 mm
CNC(=O)c1cc(Oc2ccc(NC(=O)Nc3cc(C(C)(C)C)nn3-c3ccc4ncccc4c3)c(F)c2)ccn1,Staphylococcus aureus,microbial growth,NCTC8325,,MIC,> 30 µM
CC(C)Cc1nn(-c2nc3ccc(Br)cc3s2)c2c1C(=O)c1ccccc1-2,Staphylococcus aureus,"microbial growth, well diffusion",NCIM5021,500 µg/mL,inhibition zone,14 mm
O=C(Nc1ccc2c(c1)CCC2)Nc1ccc(Cl)c(C(F)(F)F)c1,Staphylococcus aureus,microbial growth,NCTC8325,24 h,MIC,> 100 µM
